# BB579 growth dn – chemicals that inhibit yeast BB579 growth in restrictive medium (lifespan-shortening candidates); hit rate 0.51% among 140,000; S. cerevisiae BB579 growth, OD615, 48 h; AID 804; inhibition, % at 10 µM;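 active = inhibition above a set limit, 3 SD over the mean compound inhibition, cut at about 44% in these data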
#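 test system = yeast BB579 (DeaD) | buffer or medium = restrictive CSMM-D medium | doses = single compound dose of 10 µM, 0.25% DMSO final | times = 4 h preincubation and 48 h exposure at 30 °C | technique = culture absorbance at 615 nm | benchmarks = amphotericin B 10 µg/mL, positive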
# RAM inhibit – blocks the yeast RAM network; hit rate 1.8% among 190,000; inhibition, % at 50 µM; S. cerevisiae dse1pr::URA3 reporter, 5-FOA growth OD615, 2 d; analog-sensitive cbk1-as2 kinase mutant strain; AID 868;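 active = inhibition above a set limit, 3 SD over mean compound inhibition, cut at about 8.4% in these data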;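 also: 0% = DMSO-only wells with no growth and 100% = 10 µM 1-NA-PP1 full growth; inhibition rescues growth on 5-FOA so higher OD means more RAM inhibition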
# Yeast lifespan up – extends the lifespan of yeast | hit rate 0.68% among 130,000 | S. cerevisiae growth with nicotinamide, OD615; deaD strain in restrictive glucose medium | inhibition of the nicotinamide effect, % at 10 µM;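 active = inhibition above a set limit, placed 3 SD over the median of all compounds, cut at about 26% in these data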;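 also: 0% = nicotinamide-treated wells and 100% = cells grown without nicotinamide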
#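 System: DeaD-strain S. cerevisiae / Buffer or medium: CSMM-D, restrictive glucose (dextrose) synthetic minimal medium / Probe or stimulus: nicotinamide, 1.5 mM, co-present with compound / Compound: one concentration, 10 µM, DMSO 0.25% / Incubation: 48 h compound exposure at 30 °C, humidified / Technique: optical density (absorbance) at 615 nm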
# sdo1 growth – restores growth of sdo1-depleted yeast; S. cerevisiae sdo1-depleted JHY4D growth rescue, OD600 30 h; active compounds read high; pdr5 snq2 efflux-pump mutant strain; z-score at 10 µM; hit rate 0.21% among 140,000; AID 817;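 active = z-score above 3 at both the 24 hr and the 30 hr optical density reads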;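 also: z-score against mean and SD of all compound wells on the same plate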
# Measles CPE – protection of cells from measles virus | AID 841 | hit rate 1.5% among 140,000 | protection (pct of control), % at 4 µM | Measles virus-infected cells, CPE protection, absorbance; in the data active = protection mostly above about 24%, no sharp cut-off; inactive = mostly below about 26%
# Active calls of the source: *; . = no result given. Shown are actives, neighbours in structure and some others; about 3.8% of the full set was active somewhere.
SMILES,BB579 growth dn,RAM inhibit,Yeast lifespan up,sdo1 growth,Measles CPE
CC(=O)c1ccc(N2CCN(C(=O)c3ccc(Cn4c(=S)[nH]c5ccc(N6CCOCC6)cc5c4=O)cc3)CC2)cc1,.,9.4*,.,.,.
CON1C(=O)C(=O)N(OC)C2CCCCCC21 (centres undefined),-25.6,0.2,-0.8,-0.24,44.7*
CCO[C@@H]1OC(C(=O)NCc2nc3ccccc3[nH]2)=C[C@H](c2ccc(C(F)(F)F)cc2)[C@H]1CCCO,.,-0.5,.,.,.
NC(=S)N/N=C/c1coc2ccc(Cl)cc2c1=O,.,-1.3,.,.,.
O=C1OCC(CO)(CO)N=C1NNc1ccccc1Cl,98.2*,-1.2,-19.1,-2.21,14.1
O=C1CCc2cc(S(=O)(=O)N3CCCC3C(=O)NC3CCCCCCC3)ccc2N1 (centres undefined),16.8,1.3,-6.5,1.95,6.3
N#Cc1c(Nc2ccccc2)c(/C=N/N=C/c2ccccc2)c[nH]c1=O,-24.9,4.1,-0.1,0.45,25.7*
COc1ccc(N2CCN(c3oc(Cc4ccccc4)nc3C#N)CC2)cc1,-26.9,10.6*,-24.0,-1.21,17.9
Cc1cc(=O)oc2cc(OC(=O)CCCCCN3C(=O)c4ccccc4C3=O)ccc12,-50.0,6.2,31.9*,0.66,4.8
O=C(Oc1ccccc1)c1cccc2cccnc12,-13.7,-0.1,-15.2,1.75,47.8*
CCCc1sc(N/N=C/c2ccccn2)nc1-c1ccc(F)cc1,-32.6,3.1,.,-2.15,2.8
Cc1ccc(NCC(=O)N/N=C/c2cccc(Oc3ccccc3)c2)cc1,-26.3,10.3*,-6.1,-0.91,11.1
Cn1c(=O)[nH]c(=O)c2c1nc(N1CCCCC1)n2CC(O)CN1CCCCC1 (centres undefined),2.3,2.3,44.7*,0.55,7.9
Cc1nnc(SCCn2c(N3CCCC(C)C3)nc3c2c(=O)n(C)c(=O)n3C)s1 (centres undefined),12.3,0.8,-3.0,0.45,25.1
O=C1/C(=C/c2cccnc2)CC/C1=C\c1cccnc1,.,-0.1,.,.,.
Cc1ccc(-c2nc(-c3ccc(Cl)cc3)sc2CC(=O)O)c(C)c1,.,9.6*,.,.,.
CCOc1ccc(C(=O)NCC(=O)OC2CCOC2=O)cc1OCC (centres undefined),-48.3,0.7,-0.9,-0.22,42.5*
Cc1cc(C)cc(NC(=O)COc2ccc(C(=S)N3CCOCC3)cc2)c1,.,2.4,.,.,.
O=C(CSc1ccc(F)cc1)Nc1ccccc1Br,.,11.2*,.,.,.
CS(=O)(=O)C1=NSC2=NC(=O)/C(=C\c3ccc(-c4ccccc4)o3)C(=N)N21,-2.4,3.0,1.6,-0.03,2.4
N#CC(C#N)=C1NC2(CCCC2)Cc2ccccc21,-35.2,0.3,-3.4,-0.63,5.6
Cc1cc(C)cc(NC(=O)CSc2ccc(-c3cccs3)nn2)c1,-8.4,1.6,-1.7,-1.79,40.8*
C/C(=N\NC(=O)c1cccnc1)c1c(O)cc(C)oc1=O,-22.1,-0.5,42.0*,0.49,6.7
COc1ccc(C2C(=O)N(C3CCCCC3)CC(=O)N2CC2COc3ccccc3O2)cc1 (centres undefined),-32.3,2.7,-3.6,-0.96,8.8
O=C(COc1ccccc1)NNC(=O)COc1ccc([N+](=O)[O-])cc1,.,2.2,.,.,.
SMILES,BB579 growth dn,RAM inhibit,Yeast lifespan up,sdo1 growth,Measles CPE
O=C(COC(=O)c1cc([N+](=O)[O-])ccc1NCCO)c1ccccc1,10.1,3.0,-2.4,0.57,5.1
O=c1nc2sc3ccccc3n2c(=O)n1-c1ccc(Cl)cc1,.,2.9,.,.,.
CC(C)(C)C(=O)N1CCN(c2ccc(Cl)cc2[N+](=O)[O-])CC1,-16.2,-0.9,7.3,1.07,14.1
CCCCNC(=O)c1cn(-c2ccc(OCC)cc2)c(=O)c2cc(OC)c(OC)cc12,-50.9,4.2,-9.0,-0.65,8.0
O=C(c1ccco1)N1CCN(C(=O)C2CCCc3c2[nH]c2ccc(Cl)cc32)CC1 (centres undefined),-39.5,0.5,-5.6,-1.3,81.8*
CC(C)(C)n1nc(-c2ccc(Cl)cc2)c2c(N)ncnc21,82.6*,-0.8,-17.9,-2.64,5.2
Cc1cccc(SCC(=O)Nc2ccccc2[N+](=O)[O-])c1,.,1.2,.,.,.
Cc1ccc(NC(=O)c2ccc(CSc3nnc(C)s3)cc2)c(C)c1,-48.4,7.1,-1.3,-0.01,5.4
O=C(NCc1ccc(Cl)cc1)c1ccc(-c2ccccc2C(F)(F)F)o1,-15.7,5.4,-2.8,-0.78,16.6
COc1ccc(-c2cc(C(F)(F)F)nc(SCCC(=O)NCc3ccccc3)n2)cc1,-28.3,9.6*,1.0,-0.32,4.3
COc1ccc(CCN2C(=O)C(O)=C(C(=O)c3ccco3)C2c2cccs2)cc1OC (centres undefined),-33.4,5.9,83.1*,1.66,17.9
Cc1cc([N+](=O)[O-])ccc1NC(=O)Cc1ccc(F)cc1,-18.4,0.8,-4.6,-0.98,52.8*
CCSc1ccccc1C(=O)N1CCCC1,-14.3,-0.3,-11.5,-0.11,5.3
Nc1nc(-c2ccc(Cl)cc2)c(N=Nc2ccc(S(=O)(=O)N3CCOCC3)cc2)s1,-8.1,9.3*,5.0,-0.52,6.3
CCCc1cc(=O)oc2cc(C)c(CN3CCCC3)c(O)c12,-21.4,-0.2,35.2*,0.39,15.2
NC(=O)CSc1ncnc2c1oc1ccccc12,30.8,2.5,-7.8,1.25,9.0
CCN(CC)S(=O)(=O)c1ccc(-c2nnc(SCc3nnc(-c4ccc(C)cc4)o3)o2)cc1,-68.6,2.9,7.9,0.25,30.2
O=C(Cn1cnc2c(cnn2-c2ccccc2)c1=O)Nc1ccc(S(=O)(=O)N2CCOCC2)cc1,-6.5,4.8,-3.3,0.94,12.1
CCOC(=O)c1c(N)sc2c(OC)c(Br)ccc12,94.6*,2.5,-23.4,-2.16,37.5
Cc1cc(N2CCN(c3cccc(C)c3C)CC2)nc(-c2ccccc2)n1,66.6*,-2.6,.,-2.53,22.7
Clc1ccc(N/N=C/c2ccncc2)cc1Cl,49.3*,-0.2,-11.7,-2.1,19.6
CC1CCCN(C(=S)Nc2ccc(F)cc2)C1 (centres undefined),.,0.1,.,.,.
COc1ccc([C@@H]2Sc3cc(OC)ccc3N(CCN(C(C)C)C(C)C)C(=O)[C@H]2OC(C)=O)cc1,-18.5,2.0,.,0.76,47.6*
C=CCn1c(N2CCCCCC2)nc2c1c(=O)[nH]c(=O)n2C,-9.8,-0.7,-13.5,0.23,5.6
COC(=O)c1nc(NC(=O)C(C)(C)C)n[nH]1,6.5,2.9,0.4,-0.45,35.8*
Cc1ccnc(NC(=O)Nc2ccc(Br)cc2Cl)c1,.,1.2,.,.,.
CCCCC(=O)NC(=S)NNC(=O)c1ccc(Cl)cc1Cl,.,1.7,.,.,.
CC(/C=C/c1cccc([N+](=O)[O-])c1)=N\NC(=O)c1ccncc1,3.5,-0.9,17.1,0,21.2
Cc1ccnc2nc(C(=O)NCCc3ccc(F)cc3)nn12,-18.8,-0.2,-6.8,0.34,8.5

# Screening data (PubChem BioAssay)
